The list is not random: actives were taken first. Their share in the collection is about 3.5%.
MrgX1 antag – antagonists of human MrgX1 receptor. B-score at 10 µM. MRGX1-HEK293 calcium flux, Fluo-4, BAM8-22 antagonism; active compounds read low. Q96LB2. 1.3% of 310,000 active;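 active means calcium-response B-score plate-corrected more than 3 library SD below zero, starting fluorescence within 5 deviations, no agonist response on first addition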;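 further: peak minus trough fluorescence over baseline after final BAM8-22 challenge near maximal dose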
Target sequence (Q96LB2 whole entry, looked up): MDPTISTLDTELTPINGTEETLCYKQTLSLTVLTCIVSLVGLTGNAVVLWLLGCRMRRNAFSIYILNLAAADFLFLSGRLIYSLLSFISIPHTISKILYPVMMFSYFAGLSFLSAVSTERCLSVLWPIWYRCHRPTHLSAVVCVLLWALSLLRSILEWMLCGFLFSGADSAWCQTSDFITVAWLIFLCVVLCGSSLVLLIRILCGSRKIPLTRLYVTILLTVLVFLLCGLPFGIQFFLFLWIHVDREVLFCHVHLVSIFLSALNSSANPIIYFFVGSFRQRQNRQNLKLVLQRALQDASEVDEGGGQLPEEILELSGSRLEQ
RGS4 act – potentiators or activators of RGS4. HEK293 M3R/inducible RGS4, carbachol calcium flux Fluo4; active compounds read low. 0.92% of 310,000 active. B-score at 10 µM;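 active means B-score of the integrated calcium signal more than 4 SD below the library mean, with starting fluorescence not abnormally high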;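 further: negative B-score means reduced calcium response which marks RGS4 activation or potentiation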
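Detection: kinetic calcium fluorescence imaging with Fluo4-AM dye, 2 µM / Material: HEK293 cells with stable M3R and inducible RGS4 / Schedule: recording 10 s baseline at 1 Hz, 100 s post-agonist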
MrgX1 PAM – human MrgX1 positive allosteric modulation, primary screen; Q96LB2; MrgX1-HEK293, Fluo-4 calcium flux, FDSS; active compounds read high; B-score at 10 µM; 0.63% of 310,000 active;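 active means plate-corrected calcium response at least 3 library SD above typical, normal starting fluorescence, not activating the receptor alone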;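 further: compound read alongside a low EC10 to EC30 dose of BAM8-22 agonist; peak minus trough fluorescence over baseline measured at the second addition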
MrgX1 ag – activates human MrgX1 receptor signaling; Q96LB2; MrgX1-HEK293 cells, Fluo-4 calcium fluorescence, agonist mode; active compounds read high; B-score at 10 µM; 0.44% of 310,000 active; AID 588627;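 active means calcium response B-score plate-corrected fluorescence ratio at least 3 library SD, with starting fluorescence B-score inside 5 SD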
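System: HEK293 cells stably expressing human MrgX1 receptor; Dosing: test compound in the initial addition of three; Schedule: overnight plating, then 30 min 37 °C plus 30 min room-temperature dye loading; Detection: kinetic calcium dye fluorescence, Fluo-4 NW; Controls: per-plate positive and negative controls for Z′ factor.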
RGS4 block – inhibitors of human RGS4; HEK293 M3R/RGS4 inducible, Fluo-4 calcium flux; active compounds read high; triggered by carbachol at its EC20; 0.45% of 310,000 active; P49798; AID 463165; B-score at 10 µM;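 active means B-score, a plate-corrected calcium signal, over three deviations above library mean, with baseline fluorescence within five deviations of library mean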;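 further: RGS4 expression induced by doxycycline in cells with stable M3 receptor; B-score is computed from the integrated fluorescence ratio over baseline after carbachol; higher B-score means a larger calcium signal and so more RGS4 inhibition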
Target sequence (P49798 whole entry, looked up): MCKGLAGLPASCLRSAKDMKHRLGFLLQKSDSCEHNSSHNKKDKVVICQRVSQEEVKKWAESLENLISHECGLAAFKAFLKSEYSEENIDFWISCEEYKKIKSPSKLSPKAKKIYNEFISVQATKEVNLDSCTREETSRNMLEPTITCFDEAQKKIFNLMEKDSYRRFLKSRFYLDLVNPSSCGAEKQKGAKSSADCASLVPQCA
RGS4 act valid – RGS4 activation, validation assay. HEK293 M3R/RGS4 inducible, carbachol calcium flux Fluo4. AID 602282. shares compounds with RGS4 act. 89% of 1,100 active. inhibition, % at 10 µM;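 active means inhibition above 3 SD of the buffer control wells, cut at about 41% in these data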;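 further: signal is the integrated peak-minus-minimum Fluo4 fluorescence over baseline ratio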
RGS4 act ctr – RGS4 activator counter-screen hit in non-induced cells; HEK293 M3R non-induced RGS4, Fluo4 calcium flux; after carbachol challenge at its EC90; AID 602283; 82% of 1,100 active; inhibition, % at 10 µM; shares compounds with RGS4 act;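 active means inhibition exceeding 3 SD of buffer-only control wells, cut at about 26% in these data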;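 further: percent drop in integrated peak-minus-baseline over baseline Fluo4 ratio after carbachol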
Starred values were filed as active, the others as inactive.

Cc1ccc(-c2nc(S(=O)(=O)c3ccc(C)cc3)c(SCC(N)=O)o2)cc1 was read as MrgX1 antag inactive, RGS4 act inactive, MrgX1 PAM inactive, MrgX1 ag inactive and RGS4 block inactive.
COCCN(C(=O)Nc1ccccc1OC)c1nc2ccccc2s1 was read as MrgX1 antag inactive, RGS4 act -7.7*, MrgX1 PAM inactive, MrgX1 ag inactive, RGS4 block inactive, RGS4 act valid 92* and RGS4 act ctr 91*.
For COc1cc(OC)cc(N(C(=O)CNC(=O)c2cccs2)C(C(=O)NCC2CCCO2)c2ccccc2)c1 (configuration not stated) the results were MrgX1 antag inactive, RGS4 act inactive, MrgX1 PAM inactive, MrgX1 ag inactive and RGS4 block inactive.
CCC(Cc1ccccc1)NC(=O)C1CC1 (configuration not stated) was read as MrgX1 antag inactive, RGS4 act inactive, MrgX1 PAM inactive, MrgX1 ag inactive and RGS4 block inactive.
Screening CC(C)[C@H](NC(=O)[C@H](CCCN=C(N)N)NC(=O)NC(Cc1ccccc1)C(=O)O)C(=O)NC(C=O)CCCN=C(N)N (some centres not stated) returned MrgX1 antag inactive, RGS4 act inactive, MrgX1 PAM inactive, MrgX1 ag 46* and RGS4 block inactive.
Screening O=[N+]([O-])c1ccc(CSc2ncnc3c2ncn3[C@@H]2O[C@H](CO)[C@@H](O)[C@H]2O)cc1 returned MrgX1 antag inactive, MrgX1 PAM inactive and MrgX1 ag inactive.
Screening COc1ccccc1CNC(=O)CN(C)Cc1ccc(SC)cc1 returned MrgX1 antag inactive, RGS4 act inactive, MrgX1 PAM inactive, MrgX1 ag inactive and RGS4 block inactive.
For COC(=O)c1ccc(CN2CCC(Oc3cccc(C(=O)N4CCCC4)c3)CC2)cc1 the results were MrgX1 antag inactive, RGS4 act -8*, MrgX1 PAM inactive, MrgX1 ag inactive, RGS4 block inactive, RGS4 act valid 87* and RGS4 act ctr 59*.
For O=C(OCCN1CCCC1)C1(c2ccccc2)CCCC1 the results were RGS4 act -9.3*, RGS4 block inactive, RGS4 act valid 94* and RGS4 act ctr 93*.
For Cc1c(Cl)cccc1NC(=O)CSc1ncnc2c1cnn2CCO the results were MrgX1 antag inactive, RGS4 act inactive, MrgX1 PAM inactive, MrgX1 ag inactive and RGS4 block inactive.
Screening Cc1ccc(CNC(=O)c2ccc(Cn3nc(C)c(Cl)c3C)o2)cc1 returned MrgX1 antag inactive, RGS4 act inactive, MrgX1 PAM inactive, MrgX1 ag inactive and RGS4 block inactive.
`O=C(CCN1CCc2ccccc21)c1ccc2c(c1)OCCO2` gave MrgX1 antag inactive, RGS4 act inactive, MrgX1 PAM inactive, MrgX1 ag inactive and RGS4 block inactive.
For Cc1ccc(/C=C2\C(=N)N3N=C(CC(=O)N4CCCCC4)SC3=NC2=O)cc1 the results were MrgX1 antag inactive, RGS4 act inactive, MrgX1 PAM inactive, MrgX1 ag inactive and RGS4 block inactive.
Screening O=c1cc(-c2ccccc2)c2ccc(O)c(CN3CCCCC3)c2o1 returned MrgX1 antag inactive, RGS4 act inactive, MrgX1 PAM inactive, MrgX1 ag inactive and RGS4 block inactive.
COC(=O)C1CCN(c2nc3ccccc3nc2C(C#N)C(=O)OCC(C)C)CC1 (configuration not stated) was read as MrgX1 antag inactive, RGS4 act -7.9*, MrgX1 PAM inactive, MrgX1 ag inactive, RGS4 block inactive, RGS4 act valid 91* and RGS4 act ctr 75*.
For CCOC(=O)C1CCCN(C(=O)c2cc3c(C)nc4ccccc4c3o2)C1 (configuration not stated) the results were MrgX1 antag inactive, RGS4 act -9.2*, MrgX1 PAM inactive, MrgX1 ag inactive, RGS4 block inactive, RGS4 act valid 82* and RGS4 act ctr 61*.
C[C@H](O)C(=O)C1=Nc2c(nc(N)[nH]c2=O)NC1 was read as MrgX1 antag inactive, MrgX1 PAM inactive and MrgX1 ag inactive.
Screening Cc1nccn1CCC(=O)Nc1ccc(Cl)cc1 returned MrgX1 antag inactive, RGS4 act inactive, MrgX1 PAM inactive, MrgX1 ag inactive and RGS4 block inactive.
Screening Nc1nc(C23CC4CC(CC(Cl)(C4)C2)C3)cs1 returned MrgX1 antag inactive, RGS4 act inactive, MrgX1 PAM inactive, MrgX1 ag inactive and RGS4 block inactive.
`c1ccc2c(-c3nc(C4CCCCC4)no3)cc(-c3ccncc3)nc2c1` gave MrgX1 antag inactive, RGS4 act -9.4*, MrgX1 PAM inactive, MrgX1 ag inactive, RGS4 block inactive, RGS4 act valid 93* and RGS4 act ctr 85*.
For Cc1cccc(N2CCN(C(=O)c3cc(C)oc3C)CC2C)c1 (configuration not stated) the results were MrgX1 antag inactive, RGS4 act inactive, MrgX1 PAM inactive, MrgX1 ag inactive and RGS4 block inactive.
`CCOC(=O)c1[nH]c2ccc(Br)cc2c1NC(=O)CCN1CCCC(C)(C)C1` gave MrgX1 antag inactive, RGS4 act -14*, MrgX1 PAM inactive, MrgX1 ag inactive, RGS4 block inactive, RGS4 act valid 94* and RGS4 act ctr 74*.
`c1ccc(-c2nnc(N3CCN(c4ccccn4)CC3)c3ccccc23)cc1` gave MrgX1 antag inactive, RGS4 act -8*, MrgX1 PAM inactive, MrgX1 ag inactive, RGS4 block inactive, RGS4 act valid 92* and RGS4 act ctr 79*.
`N#CCCN(C(=O)COC(=O)CCc1c[nH]c2ccccc12)c1ccc(F)cc1` gave MrgX1 antag inactive, RGS4 act inactive, MrgX1 PAM inactive, MrgX1 ag inactive and RGS4 block inactive.
`Cc1cc(C)c[n+](-c2[nH]c(=O)sc2/C=N/NC([S-])=Nc2ccccc2)c1` gave MrgX1 antag -6.7*, RGS4 act inactive, MrgX1 PAM inactive, MrgX1 ag inactive and RGS4 block inactive.
